Screening data: PubChem BioAssay, The Scripps Research Institute Molecular Screening Center
AHR activator: human AHR activation | P35869 | AHR-responsive luciferase reporter cells, luminescence | activation, % at 5 µM | actives 2.5% (n = 320,000); in the data active means activation above about 47%
Target sequence (P35869 whole entry, looked up): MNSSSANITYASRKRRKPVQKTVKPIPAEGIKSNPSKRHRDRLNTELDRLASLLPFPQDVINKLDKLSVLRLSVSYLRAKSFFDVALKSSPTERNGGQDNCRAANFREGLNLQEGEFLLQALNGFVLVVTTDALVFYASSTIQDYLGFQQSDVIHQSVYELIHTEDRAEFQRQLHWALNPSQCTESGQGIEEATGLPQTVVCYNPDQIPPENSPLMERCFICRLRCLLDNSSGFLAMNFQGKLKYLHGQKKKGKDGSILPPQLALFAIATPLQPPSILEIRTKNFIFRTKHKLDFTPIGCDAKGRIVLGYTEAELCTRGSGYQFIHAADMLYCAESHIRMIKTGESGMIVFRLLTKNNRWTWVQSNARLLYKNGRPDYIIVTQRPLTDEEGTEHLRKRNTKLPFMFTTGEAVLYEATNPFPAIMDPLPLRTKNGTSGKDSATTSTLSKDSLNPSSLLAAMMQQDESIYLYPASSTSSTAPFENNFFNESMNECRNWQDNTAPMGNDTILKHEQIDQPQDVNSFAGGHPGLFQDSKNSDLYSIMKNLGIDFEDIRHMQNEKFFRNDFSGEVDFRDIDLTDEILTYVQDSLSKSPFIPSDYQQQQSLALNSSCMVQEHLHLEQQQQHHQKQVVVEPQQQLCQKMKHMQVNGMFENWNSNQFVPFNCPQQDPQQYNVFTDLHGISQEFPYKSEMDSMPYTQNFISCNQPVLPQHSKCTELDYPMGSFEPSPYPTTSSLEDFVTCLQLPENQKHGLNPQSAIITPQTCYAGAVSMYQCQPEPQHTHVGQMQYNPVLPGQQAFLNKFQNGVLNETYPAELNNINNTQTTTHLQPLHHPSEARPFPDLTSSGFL
FXN GAA850 act: frataxin GAA850 promoter activation. activation, % at 6 µM. HEK293 lucGAA850 FXN promoter luciferase reporter, 24 h; percent of 10 µM SAHA response. actives 0.56% (n = 360,000);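 active means activation above the average of all compounds screened plus 3 SD, cutoff fixed separately per campaign, cut at about 7.5% in these data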
MC4R antagonist: human MC4R antagonism in cAMP assay; actives 0.48% (n = 360,000); inhibition, % at 6.5 µM; AID 540295; MC4R-expressing cells, MTII-stimulated cAMP, LANCE TR-FRET;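 active means inhibition above its plate's cutoff, the mean of tested wells on that plate plus 3 SD, cut at about 29% in these data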
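System – human MC4R-expressing U2OS cells · Also added – Melanotan II · Dosing – one concentration, 6.5 µM nominal · Timing – 30-min compound, 1-h challenge, 1-h detection, room temperature · Measured by – Eu-cAMP/anti-cAMP TR-FRET, emission 671 nm · Replicates – singlicate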
MC4R ag barr: activates human MC4R beta-arrestin recruitment | activation, % at 8.9 µM | U2OS MC4R beta-arrestin complementation, luminescence; percent of melanotan II response, DMSO zero | P32245 | actives 0.98% (n = 360,000);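 active means activation above a per-plate cutoff, the mean activation of sample wells on that plate plus 3 SD, cut at about 8% in these data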
m5-HT2A agonist: mouse HTR2A agonism via beta-arrestin recruitment; P35363; CHO-K1 mHTR2A beta-arrestin complementation, luminescence; percent of 30 µM serotonin response; activation, % at 7.6 µM; actives 0.66% (n = 360,000);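 active means activation above a run cutoff, the mean activation of all tested compounds plus 3 SD, cut at about 14% in these data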
U2OS cAMP counter: U2OS forskolin cAMP inhibition counter-screen; parental U2OS, LANCE TR-FRET; actives 26% (n = 1,600); inhibition, % at 6.5 µM; shares compounds with MC4R antagonist;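 active means mean inhibition over triplicates above the low-control well mean plus 3 SD, set per campaign, cut at about 13% in these data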;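 further: signal is single emission at 671 nm which falls as cellular cAMP rises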
MC4R antag conf: human MC4R cAMP antagonism confirmation; inhibition, % at 6.5 µM; MC4R-expressing cells, MTII-stimulated cAMP, TR-FRET; actives 27% (n = 1,600); shares compounds with MC4R antagonist; in the data active means inhibition above about 29%
Hits are given with their value; – = inactive; · = not tested or not shown. This is a sample that favours compounds with a hit; in the whole collection about 4.7% have one here.

SMILES	AHR activator	FXN GAA850 act	MC4R antagonist	MC4R ag barr	m5-HT2A agonist	U2OS cAMP counter	MC4R antag conf
C(=N\Nc1nc2ccccc2[nH]1)/c1ccc2c(c1)OCO2	·	–	–	–	–	·	·
O=C(Cc1ccccc1)NS(=O)(=O)c1ccccc1	·	·	·	·	–	·	·
COc1ccc(S(=O)(=O)N[C@@H](C)C(=O)OCC(=O)Nc2cc3oc4ccccc4c3cc2OC)cc1	–	–	35	–	–	23	39
C#CCOCCOCCOCCNc1nc(N2CCN(C(=O)CCCCCCCCCCNC(=O)[C@H](CCCCN)n3cc(C[C@@H](C)CC)nn3)CC2)nc(N2CCN(C(=O)CCCCCCCCCCNC(=O)[C@H](CCCCN)n3cc(C[C@@H](C)CC)nn3)CC2)n1	–	–	75	–	–	34	84
O=C(NCCCN1CCOCC1)C(=O)NCC1OCCN1S(=O)(=O)c1ccc(Cl)cc1 (stereo not given)	·	–	–	–	–	·	·
CNC(C)c1ccc(S(N)(=O)=O)cc1 (stereo not given)	–	–	38	–	–	–	–
CCC(CC)C(=O)N(C)c1c(C)nc2c(OCCOc3ccc(F)cc3)cccn12	·	–	30	–	–	–	–
Cc1cccn2c(CN3CCSCC3)c(C(=O)N3CCOCC3)nc12	–	–	29	–	–	–	–
N#Cc1ccc(/C=C/C(=O)c2ccco2)cc1	–	–	31	–	–	–	–
O=C(NCc1cc(Cl)cc(Cl)c1)c1csc(COCCO)n1	·	–	–	–	–	·	·
O=C(COC(=O)c1ccc(Cl)c([N+](=O)[O-])c1)Nc1ccccc1OC(F)F	55	–	34	–	–	21	47
COc1ccc(-c2cnc3nc[nH]c(=O)c3n2)cc1	–	–	29	–	–	–	–
CC(C)CN(/C=N/c1sc2c(c1C#N)CCCCC2)CC(C)C	–	–	–	–	–	·	·
COc1ccccc1C1(CCNC(C)c2cccs2)CCOC(C(C)C)C1 (stereo not given)	–	–	47	–	–	–	37
CCOC(=O)c1c(NC(=O)CCl)sc(CN(C)C)c1-c1ccccc1	–	–	48	–	–	23	41
O=C(Nc1ccccc1C(F)(F)F)c1c(F)cccc1Cl	–	–	30	–	–	–	–
O=C(C[n+]1ccc2ccccc2c1)c1ccc2ccc3ccccc3c2c1	·	·	·	·	–	·	·
COc1ccc(OC(=O)N2C/C(=C/c3ccccc3)C(=O)/C(=C\c3ccccc3)C2)cc1	·	–	33	–	–	15	–
COc1ccccc1NC(=S)N1CCC(NC(=O)NC23CC4CC(CC(C4)C2)C3)CC1	–	–	34	–	–	–	–
CC(=O)N1N=C(c2ccccc2)CC1c1cccs1 (stereo not given)	·	–	29	–	–	–	–
CCN(CC)C(=O)c1[nH]cnc1C(=O)NC1CCN(C(=O)OC(C)(C)C)CC1	–	–	–	–	–	·	·
CC(C)OC(=O)CSc1nc2cc3c(cc2cc1C#N)OCO3	–	–	–	–	–	·	·
CC1(C)C(=O)Nc2ccccc2N1C(=O)COC(=O)c1cc(S(=O)(=O)N2CCOCC2)ccc1F	–	–	36	–	–	17	46
COc1cc(OC)cc(Oc2ccc(S(=O)(=O)N3CCCCC3)cc2[N+](=O)[O-])c1	–	–	30	–	–	–	–
COc1ccc(-c2cc(C(=O)Nc3cc(C)on3)no2)cc1OC	–	–	30.5	–	–	–	–
SMILES	AHR activator	FXN GAA850 act	MC4R antagonist	MC4R ag barr	m5-HT2A agonist	U2OS cAMP counter	MC4R antag conf
Cc1cccc([C@@H]2[C@@H]3C(=O)N(Cc4ccccc4)C(=O)[C@@H]3[C@]3(CC(C)C)C(=O)N(c4cccc(Cl)c4)C(=O)N23)c1	–	–	–	–	–	·	·
OC(COc1ccccc1)CN1CCOCC1 (stereo not given)	–	–	29.8	–	–	–	–
COc1ccc(Cl)cc1C(=O)NNC(=O)c1cccs1	–	–	–	–	–	·	·
O=C(/C=C/c1ccccc1Cl)Nc1ccncc1	–	–	–	–	–	·	·
COc1ccc(S(=O)(=O)NCC(=O)N(CC(=O)NCC2CCCO2)Cc2ccccc2)cc1 (stereo not given)	–	–	–	–	–	·	·
COc1cc(NC(=O)c2ccc(S(=O)(=O)N(C)c3ccccc3)cc2)cc(OC)c1	–	–	–	–	–	·	·
Cc1ccc(S(=O)(=O)N2CC(O)C2)cc1	–	–	–	–	–	·	·
COc1cccc(N2CCN(C3CC(=O)N(c4ccc(Cl)c(Cl)c4)C3=O)CC2)c1 (stereo not given)	–	–	–	–	–	·	·
O=C(COC(=O)c1ccc[n+]([O-])c1)Nc1c(Br)cc([N+](=O)[O-])cc1Br	–	·	·	·	·	·	·
Nc1c(C(=O)Nc2ccccc2F)sc2nc(Cc3ccccc3)cc(C(F)(F)F)c12	–	–	111	–	–	–	–
COc1ccc(Oc2cc(Cl)nc(N)n2)cc1	–	–	–	–	–	·	·
CC(Oc1cccc(Cl)c1)C(=O)Nc1ccc(S(=O)(=O)N(C)C2CCN(C)CC2)cc1 (stereo not given)	–	–	–	–	–	·	·
O=C(Oc1cncc(Cl)c1)c1sccc1Cl	–	–	33	–	–	–	–
O=C(Nc1nc2cc(Cl)ccc2s1)C1CCCN(S(=O)(=O)c2cccc3cccnc23)C1 (stereo not given)	–	–	28.9	–	–	–	–
O=C(Nc1ccc2c(c1)OCCO2)c1[nH]c(C(F)(F)F)nc1-c1ccccc1	·	·	·	·	–	·	·
Cc1ccc(C)c(NC(=O)COC(=O)c2cccc3c2C(=O)c2ccccc2C3=O)c1	–	–	33	–	–	–	–
Cc1c(Br)cccc1NC(=O)C1(C)CCN1Cc1ccc(OC(C)C)cc1 (stereo not given)	·	–	–	–	–	·	·
Cc1cccc(C)c1-n1nnnc1C(c1cc2ccccc2o1)N1CCN(C/C=C/c2ccccc2)CC1 (stereo not given)	·	·	·	·	–	·	·
CN(C)c1ccc(-c2nnc(-c3cccs3)o2)cc1	–	–	–	–	–	·	·
O=C(/C=C/c1ccco1)Nc1ccc(-c2nc3ccccc3[nH]2)cc1	–	–	–	–	–	·	·
Cc1ccc2c(Cl)c(C(=O)NCCc3ccccc3)sc2c1	–	–	–	–	–	·	·
COc1cc(-c2cc(NC(C)=O)c3ncc(-c4ccc(C(C)=O)cc4)n3c2)cc(OC)c1OC	·	–	29.1	8.7	–	–	–
O=C(CNc1cc(S(=O)(=O)N2CCOCC2)ccc1N1CCCC1)Nc1ccc(Cl)cc1	·	–	–	–	–	·	·
CC1CCCCC1Nc1nc2ccc(Cl)cc2n2cnnc12 (stereo not given)	–	–	–	–	–	·	·
COc1cc2c(cc1NC(=O)COC(=O)CNS(=O)(=O)c1ccc(C)cc1)oc1ccccc12	–	–	30	–	–	–	41
O=C(CSc1nc2ccccc2c(=O)n1-c1ccc(OC(F)F)cc1)NC1CC1	–	–	–	–	–	·	·
